Key:
T47D = test: Cytotoxicity against human T47D cells after 96 hrs by trypan blue exclusion assay; type: functional, cell-based
In short: (§1)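 Cells grown in DMEM or RPMI with 10% FBS and 1 unit/mL penicillin-streptomycin, seeded at 1.0 × 10⁵ cells/mL/well in 6-well dishes; compound added 24 h later at various concentrations. After 96 h of treatment, viable cells counted by trypan blue exclusion in duplicate wells; dose-response end point.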

OVCAR-3 = test: Cytotoxicity against human OVCAR3 cells after 96 hrs by trypan blue exclusion assay; type: functional, cell-based; conditions: OVCAR-3, 96 h
In short: (§2)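 Cells grown in DMEM or RPMI with 10% FBS and penicillin-streptomycin, seeded at 1.0 × 10⁵ cells/mL/well in 6-well dishes. Compound added at a range of concentrations 24 h after seeding. Viable cells counted by trypan blue exclusion from duplicate wells after 96 h of exposure; dose-response end point.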

MIA PaCa-2 = test: Cytotoxicity against human MIAPaCa2 cells after 96 hrs by trypan blue exclusion assay; type: functional, cell-based; conditions: MIA PaCa-2, 96 h; in short: as §2
BXPC-3 = test: Cytotoxicity against human BxPC3 cells after 96 hrs by trypan blue exclusion assay; type: functional, cell-based; conditions: BXPC-3, 96 h; in short: as §2
PANC-1 = test: Cytotoxicity against human PANC1 cells after 96 hrs by trypan blue exclusion assay; type: functional, cell-based; conditions: PANC-1, 96 h; in short: as §2
[1] = Cytotoxicity against human U87 cells after 96 hrs by trypan blue exclusion assay; type: functional, cell-based, U-87MG ATCC; conditions: U-87 MG; in short: as §1
NCI-H157 = test: Cytotoxicity against human NCI-H157 cells after 96 hrs by trypan blue exclusion assay; type: functional, cell-based; conditions: NCI-H157, 96 h; in short: as §2
NCI-H187 = test: Cytotoxicity against human NCI-H187 cells after 96 hrs by trypan blue exclusion assay; type: functional, cell-based; conditions: NCI-H187, 96 h; in short: as §2
NCI-H417 = test: Cytotoxicity against human NCI-N417 cells after 96 hrs by trypan blue exclusion assay; type: functional, cell-based; conditions: NCI-H417, 96 h; in short: as §2
AGS = test: Cytotoxicity against human AGS cells after 96 hrs by trypan blue exclusion assay; type: functional, cell-based; in short: as §2
[2] = Cytotoxicity against human RF1 cells after 96 hrs by trypan blue exclusion assay; type: functional, cell-based; conditions: RF1, 96 h; in short: as §1
[3] = Cytotoxicity against human RF48 cells after 96 hrs by trypan blue exclusion assay; type: functional, cell-based; conditions: RF48, 96 h; in short: as §1
HeLa = test: Cytotoxicity against human HeLa cells after 96 hrs by trypan blue exclusion assay; type: functional, cell-based; in short: as §2
DLD-1 = test: Cytotoxicity against human DLD1 cells after 96 hrs by trypan blue exclusion assay; type: functional, cell-based; conditions: DLD-1, 96 h; in short: as §2
HCT-15 = test: Cytotoxicity against human HCT15 cells after 96 hrs by trypan blue exclusion assay; type: functional, cell-based; conditions: HCT-15, 96 h; in short: as §2
SW480 = test: Cytotoxicity against human SW480 cells after 96 hrs by trypan blue exclusion assay; type: functional, cell-based; conditions: SW480, 96 h; in short: as §1
RPMI-7951 = test: Cytotoxicity against human RPMI7951 cells after 96 hrs by trypan blue exclusion assay; type: functional, cell-based; conditions: RPMI-7951, 96 h; in short: as §1
[4] = Cytotoxicity against human WM983A cells after 96 hrs by trypan blue exclusion assay; type: functional, cell-based; in short: as §1
[5] = Cytotoxicity against human WM3211 cells after 96 hrs by trypan blue exclusion assay; type: functional, cell-based; conditions: WM3211, 96 h; in short: as §1
[6] = Cytotoxicity against human WM278 cells after 96 hrs by trypan blue exclusion assay; type: functional, cell-based; conditions: WM278, 96 h; in short: as §1
[7] = Cytotoxicity against human WM239A cells after 96 hrs by trypan blue exclusion assay; type: functional, cell-based; in short: as §1
[8] = Cytotoxicity against human WM793 cells after 96 hrs by trypan blue exclusion assay; type: functional, cell-based; conditions: WM793, 96 h; in short: as §1
[9] = Cytotoxicity against human 451LU cells after 96 hrs by trypan blue exclusion assay; type: functional, cell-based; in short: as §2
[10] = Cytotoxicity against human GRANTA-519 cells after 96 hrs by trypan blue exclusion assay; type: functional, cell-based; conditions: Granta-519, 96 h; in short: as §2
Bel-7402 = test: Cytotoxicity against human Bel7402 cells after 96 hrs by trypan blue exclusion assay; type: functional, cell-based; conditions: Bel-7402, 96 h; in short: as §2
KB = test: Cytotoxicity against human KB cells after 96 hrs by trypan blue exclusion assay; type: functional, cell-based; in short: as §2
LP-1 = test: Cytotoxicity against human LP-1 cells after 96 hrs by trypan blue exclusion assay; type: functional, cell-based; conditions: LP-1, 96 h; in short: as §2
[11] = Cytotoxicity against human […] cells after 96 hrs by trypan blue exclusion assay; type: functional, cell-based; in short: as §1
HL-60 = test: Cytotoxicity against human HL60 cells after 96 hrs by trypan blue exclusion assay; type: functional, cell-based; conditions: HL-60, 96 h; in short: as §2
HEL = test: Cytotoxicity against human HEL cells after 96 hrs by trypan blue exclusion assay; type: functional, cell-based; in short: as §2
Daudi = test: Cytotoxicity against human Daudi cells after 96 hrs by trypan blue exclusion assay; type: functional, cell-based; in short: as §2
Raji = test: Cytotoxicity against human Raji cells after 96 hrs by trypan blue exclusion assay; type: functional, cell-based; in short: as §1
[12] = Cytotoxicity against human NAMALWA cells after 96 hrs by trypan blue exclusion assay; type: functional, cell-based; conditions: NAMALVA; in short: as §2
CCRF-CEM = test: Cytotoxicity against human CEM cells assessed as cell viability after 96 hrs by trypan blue exclusion; type: functional, cell-based; in short: as §2
CEM/C2 [13] = test: Cytotoxicity against multidrug-resistant human CEM/C2 cells assessed as cell viability after 96 hrs by trypan blue exclusion; type: functional, cell-based; conditions: CEM/C2, 96 h; in short: as §1
2008 = test: Cytotoxicity against human 2008 cells assessed as cell viability after 96 hrs by trypan blue exclusion; type: functional, cell-based; conditions: Homo sapiens, 2008, 96 h; in short: as §2
[14] = Cytotoxicity against multidrug-resistant human 2008/17/4 cells assessed as cell viability after 96 hrs by trypan blue exclusion; type: functional, cell-based; in short: as §1
HFL1 [15] = test: Cell cycle arrest in human HFL1 cells assessed as accumulation of cells in G2/M phase at 0.1 to 1 uM after 24 hrs by propidium iodide staining-based flow cytometric analysis; type: ADME; conditions: hfl1, 24 h
In short: (§3)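 DMEM with 10% FBS; 1.0 × 10⁶ cells/dish, treated 24 h after plating and harvested 24 h after treatment. Trypsinized cells were pooled with floating cells, PBS-washed and fixed in ice-cold 70% ethanol for ≥24 h. Cells were stained with propidium iodide plus RNase A for 30 min at 37 °C. DNA content was read by flow cytometry with cell-cycle modelling.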

HFL1 [16] = test: Cell cycle arrest in human HFL1 cells assessed as accumulation at G1 phase at 0.1 to 1 uM after 24 hrs by propidium iodide staining-based flow cytometric analysis; type: ADME; conditions: hfl1, 24 h; in short: as §3
BT-20 = test: Antitumor activity in human BT20 cells xenografted in NCR-nu/nu, Taconic mouse assessed as decrease in tumor volume at 200 mg/kg, ip administered every other day for 22 days relative to control; type: functional; conditions: route intraperitoneal
In short: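 Female athymic NCR-nu/nu mice received 0.5–1.0 x10⁷ BT20 cells subcutaneously in the hind leg. Dosing began about 14 days later, with tumors near 70 mm³. Groups of N=9 got 200 mg/kg in PBS or PBS vehicle, Q2D x 20. Two tumor dimensions were measured by caliper three times weekly, and V = L×S²×π/6. Body weight and toxicity signs were tracked. Group means ±SEM.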

CEM/C2 [17] = test: Resistance ratio of IC50 for human CEM cells to IC50 for multidrug-resistant human CEM/C2 cells; type: functional
In short: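 Cells were grown in DMEM or RPMI with 10% FBS and plated at 1.0 × 10⁵ cells/mL/well in 6-well dishes. Compound was added 24 h later at various concentrations for 96 h. Viable cells were counted from duplicate wells by trypan blue exclusion, and the IC50 of each line gave the ratio.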

[18] = Aqueous solubility of the compound; type: physicochemical; conditions: water

COc1cc(OC)c(/C=C/S(=O)(=O)Cc2ccc(OC)c(NCC(=O)[O-])c2)c(OC)c1.[Na+] [RIGOSERTIB SODIUM]
IC50 (T47D): 170 nM | IC50 (OVCAR-3): 75 nM | IC50 (MIA PaCa-2): 50 nM | IC50 (BXPC-3): 75 nM | IC50 (PANC-1): 40 nM | IC50 [1]: 80 nM | IC50 (NCI-H157): 80 nM | IC50 (NCI-H187): 80 nM | IC50 (NCI-H417): 80 nM | IC50 (AGS): 80 nM | IC50 [2]: 50 nM | IC50 [3]: 50 nM | IC50 (HeLa): 100 nM | IC50 (DLD-1): 150 nM | IC50 (HCT-15): 90 nM | IC50 (SW480): 60 nM | IC50 (RPMI-7951): 25 nM | IC50 [4]: 40 nM | IC50 [5]: 75 nM | IC50 [6]: 150 nM | IC50 [7]: 75 nM | IC50 [8]: 75 nM | IC50 [9]: 25 nM | IC50 [10]: 75 nM | IC50 (Bel-7402): 100 nM | IC50 (KB): 70 nM | IC50 (LP-1): 30 nM | IC50 [11]: 10 nM | IC50 (HL-60): 20 nM | IC50 (HEL): 50 nM | IC50 (Daudi): 150 nM | IC50 (Raji): 75 nM | IC50 [12]: 75 nM | IC50 (CCRF-CEM): 100 nM | IC50 (CEM/C2 [13]): 50 nM | IC50 2008: 150 nM | IC50 [14]: 100 nM | Activity (HFL1 [15]): Toxic | Activity (HFL1 [16]): Toxic | fold change (FC) (BT-20): 2.5 | Ratio IC50 (CEM/C2 [17]): 2 | solubility [18]: 28 mg/mL

Source: ChEMBL document CHEMBL2010670, “Discovery of a clinical stage multi-kinase inhibitor sodium (E)-2-{2-methoxy-5-[(2',4',6'-trimethoxystyrylsulfonyl)methyl]phenylamino}acetate (ON 01910.Na): synthesis, structure-activity relationship, and biological activity” (J Med Chem, 2011)
